Results published in ChEMBL document CHEMBL4396878, “Mechanisms of Specific versus Nonspecific Interactions of Aggregation-Prone Inhibitors and Attenuators” (J Med Chem, 2019).
The source made the active and inactive calls. The calls are words filed in the database; no cut-off is given here.

Experiments:
[1] = target: T1, Rap guanine nucleotide exchange factor 3 (Homo sapiens) (UniProt O95398); experiment: Binding affinity to human EPAC1 cAMP binding domain (149 to 318 residues) at 200 to 300 uM in presence of triton X-100 using aggregate form of compound by [15N-1H]HSQC spectroscopic analysis
T1 sequence (whole entry): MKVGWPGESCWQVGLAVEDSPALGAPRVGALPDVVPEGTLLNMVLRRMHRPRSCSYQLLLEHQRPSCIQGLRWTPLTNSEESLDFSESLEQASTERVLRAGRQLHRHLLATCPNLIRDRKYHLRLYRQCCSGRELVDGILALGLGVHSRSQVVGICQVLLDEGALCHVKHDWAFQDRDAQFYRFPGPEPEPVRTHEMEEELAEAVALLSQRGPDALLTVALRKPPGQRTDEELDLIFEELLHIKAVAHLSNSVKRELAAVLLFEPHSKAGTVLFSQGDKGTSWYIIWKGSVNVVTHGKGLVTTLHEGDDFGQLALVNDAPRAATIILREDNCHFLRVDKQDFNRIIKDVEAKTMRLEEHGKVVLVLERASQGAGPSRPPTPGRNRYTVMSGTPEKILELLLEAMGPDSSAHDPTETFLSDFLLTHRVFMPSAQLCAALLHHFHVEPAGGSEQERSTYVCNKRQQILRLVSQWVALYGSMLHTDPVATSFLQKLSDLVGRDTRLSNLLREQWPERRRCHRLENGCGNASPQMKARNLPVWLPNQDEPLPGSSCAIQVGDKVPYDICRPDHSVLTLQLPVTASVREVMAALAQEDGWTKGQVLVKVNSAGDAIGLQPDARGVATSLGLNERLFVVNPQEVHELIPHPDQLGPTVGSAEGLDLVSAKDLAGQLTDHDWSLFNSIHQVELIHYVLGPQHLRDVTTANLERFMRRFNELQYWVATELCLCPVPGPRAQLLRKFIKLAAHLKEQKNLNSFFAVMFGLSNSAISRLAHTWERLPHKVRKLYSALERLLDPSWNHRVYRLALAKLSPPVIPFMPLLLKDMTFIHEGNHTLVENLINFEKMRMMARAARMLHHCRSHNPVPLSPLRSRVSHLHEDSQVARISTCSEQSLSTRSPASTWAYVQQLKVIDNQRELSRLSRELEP

[2] = Aggregation property of the compound in NMR buffer at 250 uM by surface plasmon resonance analysis; assay type: physicochemical
Outline: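 SPR on a nonfunctionalized gold nanoparticle sensor; samples in NMR buffer with DMSO at 1.25%, injected at 33 μL/min alongside matched DMSO controls (with HSA where present, 25 μM), in duplicate. Surface regenerated only after HSA-containing injections.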

[3] = target: T1, Rap guanine nucleotide exchange factor 3 (Homo sapiens); experiment: Ratio of apparent Kd for binding affinity to human EPAC1 cAMP binding domain (149 to 318 residues) in presence of human serum albumin to apparent Kd for binding affinity to human EPAC1 cAMP binding domain (149 to 318 residues) in absence of human serum albumin
[4] = Aggregation property of the compound in NMR buffer assessed as aggregate size at 500 uM by dynamic light scattering analysis; assay type: physicochemical
Outline: (§1)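 Dynamic light scattering in NMR buffer, samples filtered through 0.22 μm and centrifuged 5 min at 13 500 rpm before measurement. Autocorrelation accumulated 150 s at a 173° scattering angle, in replicates of 3–5, with water viscosity used in analysis; intensity or volume size distributions reported.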

[5] = Binding affinity to Triton-X 100 assessed as aggregate formation at 1:1 ratio of Triton-X 100 to compound by dynamic light scattering analysis; outline: as §1
[6] = Aggregation property of the compound assessed as change in saturation transfer at 100 uM irradiated at 6.61 ppm by STD NMR spectra analysis; assay type: physicochemical
Outline: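 STD NMR, saturation by a train of 40 Gaussian pulses of 50 ms each; selective on-resonance irradiation at the stated ppm (TX at 7.48 ppm), off-resonance at 30 ppm, interleaved and subtracted by phase cycling. 32K points, 16 ppm width centred at 4.7 ppm, 256 scans, 16 dummy scans, 0.1 s recycle delay (~15 min); 3 Hz exponential line broadening.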

Activity [1]: Active
Activity [2]: Active
Activity [3]: inactive
Activity [4]: 90 to 600 nm
Activity [5]: inactive
Activity [6]: Not Active
SMILES: CC(C)(C)c1cc(C(=O)/C(C#N)=N/Nc2cccc(Cl)c2)no1
